Measured values taken from ChEMBL document CHEMBL4020742, “Design and optimization of purine derivatives as in vivo active PDE10A inhibitors” (Bioorg Med Chem, 2017).
Active and inactive are the calls of the source. The calls are words filed in the database; no cut-off is given here.

Tests used:
[1] = biological target: T1, cAMP and cAMP-inhibited cGMP 3',5'-cyclic phosphodiesterase 10A (Homo sapiens, UniProt Q9Y233); test: (§1) Inhibition of recombinant human N-terminal GST-tagged PDE10A1 (2 to 789 residues) expressed in baculovirus infected Sf9 cells at 5 uM using fluorescein-labeled cAMP as substrate preincubated for 15 mins followed by substrate addition measured after 30 mins by IMAP fluorescence polarization assay relative to control
T1 sequence (Q9Y233 whole entry, the tested form may be a part): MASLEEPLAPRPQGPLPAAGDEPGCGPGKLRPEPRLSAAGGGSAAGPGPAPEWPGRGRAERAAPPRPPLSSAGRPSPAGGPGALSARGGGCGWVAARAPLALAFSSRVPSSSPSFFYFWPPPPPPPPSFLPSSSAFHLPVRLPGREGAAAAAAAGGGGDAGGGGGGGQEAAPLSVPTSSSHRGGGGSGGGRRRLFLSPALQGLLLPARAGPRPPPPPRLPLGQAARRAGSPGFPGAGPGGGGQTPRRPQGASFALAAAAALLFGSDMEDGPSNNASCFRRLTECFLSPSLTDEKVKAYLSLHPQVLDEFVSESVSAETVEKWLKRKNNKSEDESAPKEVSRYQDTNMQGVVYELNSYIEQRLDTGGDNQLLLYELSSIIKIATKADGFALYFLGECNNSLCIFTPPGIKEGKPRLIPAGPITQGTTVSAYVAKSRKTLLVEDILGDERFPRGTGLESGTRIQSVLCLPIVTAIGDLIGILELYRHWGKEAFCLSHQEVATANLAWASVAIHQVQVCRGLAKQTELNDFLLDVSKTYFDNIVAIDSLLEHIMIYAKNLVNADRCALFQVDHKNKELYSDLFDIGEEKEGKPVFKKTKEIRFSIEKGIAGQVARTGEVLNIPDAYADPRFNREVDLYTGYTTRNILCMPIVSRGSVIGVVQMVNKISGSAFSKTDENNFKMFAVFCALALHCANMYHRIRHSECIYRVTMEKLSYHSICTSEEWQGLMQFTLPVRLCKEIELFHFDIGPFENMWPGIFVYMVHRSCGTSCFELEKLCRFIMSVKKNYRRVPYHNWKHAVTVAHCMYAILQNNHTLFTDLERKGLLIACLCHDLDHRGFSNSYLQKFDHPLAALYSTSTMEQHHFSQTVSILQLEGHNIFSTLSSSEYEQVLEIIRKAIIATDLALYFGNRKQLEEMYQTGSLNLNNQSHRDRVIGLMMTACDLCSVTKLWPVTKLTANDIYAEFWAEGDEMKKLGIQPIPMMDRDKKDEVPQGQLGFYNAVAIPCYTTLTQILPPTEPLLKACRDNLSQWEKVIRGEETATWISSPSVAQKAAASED
Procedure, shortened: (§2)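 Recombinant PDE4A1A, PDE2A1 or PDE10A1 was incubated with compound (1% DMSO, duplicate) for 15 min at RT. Fluorescein-cAMP was then added for 30 min at RT, and the reaction was stopped with IMAP binding reagent (1 h, dark). FP was read at Ex485/Em535. Inhibition was set against no-enzyme and DMSO controls. IC50 came from a four-parameter logistic fit; values are the mean of at least two measurements.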

[2] = biological target: T2, CYP3A4 (Homo sapiens, UniProt P08684); test: Time-dependent inhibition of CYP3A4 in human microsomes at 10 uM using midazolam as substrate preincubated for 5 mins followed by NADPH addition measured 20 mins relative to control; format: ADME; conditions: human microsomes, probe midazolam, read-out: TDI
T2 sequence (P08684 whole entry): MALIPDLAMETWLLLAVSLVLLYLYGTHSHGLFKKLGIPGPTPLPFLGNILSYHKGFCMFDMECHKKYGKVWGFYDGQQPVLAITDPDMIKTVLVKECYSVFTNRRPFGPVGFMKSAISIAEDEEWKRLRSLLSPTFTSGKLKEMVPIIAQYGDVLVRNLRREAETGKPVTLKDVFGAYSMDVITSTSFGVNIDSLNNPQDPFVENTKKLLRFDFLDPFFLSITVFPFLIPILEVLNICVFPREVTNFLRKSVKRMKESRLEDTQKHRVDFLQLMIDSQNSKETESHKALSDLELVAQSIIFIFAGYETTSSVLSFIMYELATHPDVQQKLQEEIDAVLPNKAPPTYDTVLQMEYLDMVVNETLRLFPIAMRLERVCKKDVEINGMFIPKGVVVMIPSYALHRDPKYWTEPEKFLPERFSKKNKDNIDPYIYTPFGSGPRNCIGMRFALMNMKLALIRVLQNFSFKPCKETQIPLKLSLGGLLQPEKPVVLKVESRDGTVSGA

[3] = biological target: CYP2D6 (Homo sapiens, UniProt P10635); test: […] of CYP2D6 in human microsomes at 10 uM using dextromethorphan as substrate preincubated for 5 mins followed by NADPH addition measured 20 mins relative to control; format: ADME; conditions: human microsomes, probe dextromethorphan, read-out: TDI
Sequence of CYP2D6 (P10635 whole entry): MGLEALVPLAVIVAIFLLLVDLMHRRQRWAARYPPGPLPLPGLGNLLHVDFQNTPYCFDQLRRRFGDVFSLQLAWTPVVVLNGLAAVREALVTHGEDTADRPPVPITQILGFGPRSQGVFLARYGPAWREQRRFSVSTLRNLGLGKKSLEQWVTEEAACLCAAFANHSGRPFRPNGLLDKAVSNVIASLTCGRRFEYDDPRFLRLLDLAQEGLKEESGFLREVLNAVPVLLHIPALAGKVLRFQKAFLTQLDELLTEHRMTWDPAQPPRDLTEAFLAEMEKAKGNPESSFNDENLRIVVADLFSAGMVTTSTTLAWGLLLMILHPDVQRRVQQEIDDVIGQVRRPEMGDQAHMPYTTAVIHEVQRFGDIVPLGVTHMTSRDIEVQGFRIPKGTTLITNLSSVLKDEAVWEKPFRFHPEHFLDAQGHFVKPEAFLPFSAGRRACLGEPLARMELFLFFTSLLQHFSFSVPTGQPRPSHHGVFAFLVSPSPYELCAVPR

[4] = tested on: Rattus norvegicus; test: Antipsychotic activity in Sprague-Dawley rat assessed as inhibition of PCP-induced hyperlocomotion at 50 mg/kg, po pretreated for 30 mins followed by PCP addition measured after 5 mins for 1.5 hrs by open field test; format: functional, organism-based
Procedure, shortened: (§3)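 Male SD rats (200-250 g), acclimated at least 1 week. Drug was given p.o. in sterile saline with 0.5% Tween 80 and 0.2% CMC-sodium, 30 min before PCP 5 mg/kg i.p. Rats were placed in a 40×40×45 cm open-field arena 5 min after PCP and video-tracked for 90 min. Read-out was total distance travelled, reported as mean ± SEM.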

[5] = Half life in mouse liver microsomes at 1 uM preincubated for 5 mins followed by NADPH addition measured up to 30 mins by LC-MS/MS analysis; format: ADME, microsome
Procedure, shortened: (§4)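 Liver microsomes (0.5 mg/mL) plus 1 µM compound were preincubated 5 min at 37 °C in 0.1 M phosphate buffer pH 7.4 containing EDTA and MgCl₂. NADPH started the reaction. Samples at 0, 5, 10 and 30 min were quenched with cold acetonitrile containing tinidazole internal standard and centrifuged. Parent remaining was quantified by LC/MS/MS.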

[6] = tested on: Rattus norvegicus; test: Antipsychotic activity in Sprague-Dawley rat assessed as inhibition of PCP-induced prepulse inhibition deficit at 50 mg/kg, po pretreated for 30 mins followed by PCP addition measured after 5 mins to 10 mins; format: functional, organism-based
Procedure, shortened: (§5)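 Male SD rats (200-250 g) were dosed p.o. in saline with 0.5% Tween 80 and 0.2% CMC-sodium, 30 min before PCP 5 mg/kg i.p. Acoustic startle PPI was tested in startle chambers 5-10 min after PCP. Startle magnitude was the mean of pulse-alone trials. n = 11-16 per group; mean ± SEM; ANOVA with post hoc tests.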

[7] = biological target: Cytochrome P450 2D6 (Homo sapiens, UniProt P10635); test: Inhibition of CYP2D6 in human microsomes at 10 uM using dextromethorphan as substrate preincubated for 5 mins followed by NADPH addition measured 20 mins relative to control; format: ADME; conditions: microsomes, 20 min, 10 µM
Sequence of Cytochrome P450 2D6 (P10635 whole entry): as above
Procedure, shortened: (§6)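 Pooled human microsomes (0.2 mg/mL) in 100 mM phosphate pH 7.4 with a probe cocktail: midazolam 10 µM, dextromethorphan 10 µM, diclofenac 20 µM, phenacetin 100 µM, mephenytoin 100 µM. Test compound was 10 µM; organic solvent was under 1%. After 5 min preincubation at 37 °C, 1 mmol/L NADPH was added and the reaction ran 20 min, keeping substrate conversion below 20%. Metabolite formation was expressed relative to PBS control.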

[8] = biological target: T1, cAMP and cAMP-inhibited cGMP 3',5'-cyclic phosphodiesterase 10A; test: Inhibition of recombinant human N-terminal GST-tagged PDE10A1 (2 to 789 residues) expressed in baculovirus infected Sf9 cells using fluorescein-labeled cAMP as substrate preincubated for 15 mins followed by substrate addition measured after 30 mins by IMAP fluorescence polarization assay; procedure, shortened: as §2
[9] = biological target: T3, Cytochrome P450 2C9 (Homo sapiens, UniProt P11712); test: Inhibition of CYP2C9 in human microsomes at 10 uM using diclofenac as substrate preincubated for 5 mins followed by NADPH addition measured 20 mins relative to control; format: ADME; conditions: microsomes, 20 min, 10 µM; procedure, shortened: as §6
T3 sequence (P11712 whole entry): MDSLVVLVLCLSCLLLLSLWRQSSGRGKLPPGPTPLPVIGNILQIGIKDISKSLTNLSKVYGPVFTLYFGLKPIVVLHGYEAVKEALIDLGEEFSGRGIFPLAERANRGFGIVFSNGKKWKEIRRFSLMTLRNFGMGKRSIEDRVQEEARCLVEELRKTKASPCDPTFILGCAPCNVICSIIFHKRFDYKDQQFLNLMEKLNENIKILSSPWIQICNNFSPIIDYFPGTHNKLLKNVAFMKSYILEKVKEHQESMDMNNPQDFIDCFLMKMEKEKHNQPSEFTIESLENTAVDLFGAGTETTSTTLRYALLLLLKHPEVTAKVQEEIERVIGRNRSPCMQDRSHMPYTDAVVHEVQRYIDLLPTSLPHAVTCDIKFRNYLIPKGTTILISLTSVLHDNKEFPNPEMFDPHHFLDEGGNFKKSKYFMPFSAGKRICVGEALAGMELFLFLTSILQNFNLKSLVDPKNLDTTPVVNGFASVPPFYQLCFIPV

[10] = biological target: PDE2A1 (Homo sapiens, UniProt O00408); test: as §1, with “N-terminal FLAG-tagged PDE2A1” for “N-terminal GST-tagged PDE10A1”, “to 941” for “to 789”, “at 1” for “at 5”; conditions: probe fluorescein-labeled cAMP; procedure, shortened: as §2
Sequence of PDE2A1 (O00408 whole entry): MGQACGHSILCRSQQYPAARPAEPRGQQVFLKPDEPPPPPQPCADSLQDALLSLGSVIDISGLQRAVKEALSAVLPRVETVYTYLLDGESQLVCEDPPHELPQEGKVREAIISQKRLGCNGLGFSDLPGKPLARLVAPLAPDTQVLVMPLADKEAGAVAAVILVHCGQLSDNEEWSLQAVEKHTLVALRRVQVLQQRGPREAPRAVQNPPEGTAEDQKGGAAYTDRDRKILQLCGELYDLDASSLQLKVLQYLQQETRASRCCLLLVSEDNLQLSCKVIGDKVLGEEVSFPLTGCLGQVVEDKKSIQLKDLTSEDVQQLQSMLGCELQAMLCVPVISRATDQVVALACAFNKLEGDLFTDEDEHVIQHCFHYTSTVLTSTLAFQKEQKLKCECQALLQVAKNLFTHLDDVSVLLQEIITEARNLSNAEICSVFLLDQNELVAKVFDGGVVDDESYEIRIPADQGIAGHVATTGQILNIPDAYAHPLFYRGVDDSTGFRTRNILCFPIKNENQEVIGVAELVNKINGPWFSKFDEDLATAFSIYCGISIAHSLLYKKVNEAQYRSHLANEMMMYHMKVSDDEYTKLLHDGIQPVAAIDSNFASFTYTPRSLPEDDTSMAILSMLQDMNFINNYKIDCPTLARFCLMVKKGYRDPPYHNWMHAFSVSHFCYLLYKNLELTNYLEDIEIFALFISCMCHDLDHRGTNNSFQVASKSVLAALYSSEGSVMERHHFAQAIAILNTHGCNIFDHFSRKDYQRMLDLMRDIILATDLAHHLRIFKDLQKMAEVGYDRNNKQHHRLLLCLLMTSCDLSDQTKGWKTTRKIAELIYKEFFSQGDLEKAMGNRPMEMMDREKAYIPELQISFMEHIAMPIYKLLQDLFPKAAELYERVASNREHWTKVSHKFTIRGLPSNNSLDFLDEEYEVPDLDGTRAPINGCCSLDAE

[11] = Half life in human liver microsomes at 1 uM preincubated for 5 mins followed by NADPH addition measured up to 30 mins by LC-MS/MS analysis; format: ADME, microsome; procedure, shortened: as §4
[12] = biological target: T3, Cytochrome P450 2C9; test: […] of CYP2C9 in human microsomes at 10 uM using diclofenac as substrate preincubated for 5 mins followed by NADPH addition measured 20 mins relative to control; format: ADME; conditions: microsomes, 20 min, 10 µM
[13] = tested on: Rattus norvegicus; test: Antipsychotic activity in Sprague-Dawley rat assessed as inhibition of PCP-induced prepulse inhibition deficit at 10 mg/kg, po pretreated for 30 mins followed by PCP addition measured after 5 mins to 10 mins; format: functional, organism-based; procedure, shortened: as §5
[14] = biological target: T4, CYP1A2 (Homo sapiens, UniProt P05177); test: Inhibition of CYP1A2 in human microsomes at 10 uM using phenacetin as substrate preincubated for 5 mins followed by NADPH addition measured 20 mins relative to control; format: ADME; conditions: probe phenacetin, read-out: TDI; procedure, shortened: as §6
T4 sequence (P05177 whole entry): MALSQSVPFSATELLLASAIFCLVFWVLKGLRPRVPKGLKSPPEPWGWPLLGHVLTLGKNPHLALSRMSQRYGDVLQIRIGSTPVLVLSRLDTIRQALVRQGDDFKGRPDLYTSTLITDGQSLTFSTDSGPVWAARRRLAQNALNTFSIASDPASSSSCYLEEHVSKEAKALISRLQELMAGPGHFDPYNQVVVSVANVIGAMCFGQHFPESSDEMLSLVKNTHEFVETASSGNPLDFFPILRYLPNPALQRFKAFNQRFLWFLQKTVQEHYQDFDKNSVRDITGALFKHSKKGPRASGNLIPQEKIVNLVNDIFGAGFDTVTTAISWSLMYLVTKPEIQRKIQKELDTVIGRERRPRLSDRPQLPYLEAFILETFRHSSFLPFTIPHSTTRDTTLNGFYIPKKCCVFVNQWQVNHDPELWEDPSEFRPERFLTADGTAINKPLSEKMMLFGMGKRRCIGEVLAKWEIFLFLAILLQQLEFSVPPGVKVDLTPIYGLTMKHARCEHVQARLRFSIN

[15] = biological target: T2, CYP3A4; test: Inhibition of CYP3A4 in human microsomes at 10 uM using midazolam as substrate preincubated for 5 mins followed by NADPH addition measured 20 mins relative to control; format: ADME; conditions: human microsomes, probe midazolam, read-out: TDI; procedure, shortened: as §6
[16] = tested on: Rattus norvegicus; test: Antipsychotic activity in Sprague-Dawley rat assessed as inhibition of PCP-induced hyperlocomotion at 10 mg/kg, po pretreated for 30 mins followed by PCP addition measured after 5 mins for 1.5 hrs by open field test; format: functional, organism-based; procedure, shortened: as §3
[17] = biological target: Cytochrome P450 2C19 (Homo sapiens, UniProt P33261); test: Inhibition of CYP2C19 in human microsomes at 10 uM using mephenytoin as substrate preincubated for 5 mins followed by NADPH addition measured 20 mins relative to control; format: ADME; conditions: microsomes, 20 min, 10 µM; procedure, shortened: as §6
Sequence of Cytochrome P450 2C19 (P33261 whole entry): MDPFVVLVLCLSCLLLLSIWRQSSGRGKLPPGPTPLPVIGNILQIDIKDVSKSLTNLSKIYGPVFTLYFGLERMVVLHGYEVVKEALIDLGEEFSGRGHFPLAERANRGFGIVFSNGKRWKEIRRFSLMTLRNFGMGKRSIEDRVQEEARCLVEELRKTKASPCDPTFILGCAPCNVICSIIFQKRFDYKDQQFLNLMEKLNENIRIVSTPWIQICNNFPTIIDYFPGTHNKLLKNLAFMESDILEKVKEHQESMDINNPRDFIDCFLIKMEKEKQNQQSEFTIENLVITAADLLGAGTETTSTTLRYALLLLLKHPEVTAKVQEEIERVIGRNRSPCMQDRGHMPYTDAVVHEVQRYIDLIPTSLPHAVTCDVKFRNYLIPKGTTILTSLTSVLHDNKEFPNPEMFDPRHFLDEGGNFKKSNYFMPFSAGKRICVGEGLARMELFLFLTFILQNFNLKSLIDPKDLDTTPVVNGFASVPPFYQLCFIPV

[18] = biological target: T4, CYP1A2; test: Time-dependent inhibition of CYP1A2 in human microsomes at 10 uM using phenacetin as substrate preincubated for 5 mins followed by NADPH addition measured 20 mins relative to control; format: ADME; conditions: human microsomes, probe phenacetin, read-out: TDI
[19] = biological target: CYP2C19 (Homo sapiens, UniProt P33261); test: […] of CYP2C19 in human microsomes at 10 uM using mephenytoin as substrate preincubated for 5 mins followed by NADPH addition measured 20 mins relative to control; format: ADME; conditions: human microsomes, probe mephenytoin, read-out: TDI
Sequence of CYP2C19 (P33261 whole entry): as above

- inhibition [1]: 97%
- inhibition at 20 min, 10 µM [2]: 20%
- inhibition at 20 min, 10 µM [3]: 30%
- half-life at 1 µM [5]: 69.3 min
- TDI [7]: Not Active
- IC50 [8]: 76 nM
- TDI [9]: Not Active
- inhibition at 0.5 h, 1 µM [10]: 4%
- half-life at 1 µM [11]: 49.5 min
- TDI [12]: Not Active
- inhibition at 20 min, 10 µM [14]: 12%
- inhibition at 20 min, 10 µM [15]: 22%
- TDI [17]: Not Active
- inhibition at 20 min, 10 µM [18]: 10%
- inhibition at 20 min, 10 µM [19]: 90%
SMILES: Cc1nc2c(N3CCOCC3)ncnc2n1Cc1ccc(-c2cncnc2)cc1
- inhibition [4]: inactive
- inhibition [6]: inactive
- inhibition [13]: Active
- inhibition [16]: Active
